Compounds with a hit are over-represented: about 2.1% of the library has one in this group of screens.
miR-122 sensor: miR-122 Renilla sensor signal increase in Huh7, primary screen, miR-122 inhibitor project, cell-based, single point, plate reader. activation (reporter increase), % at 12.5 µM. Huh7 miR-122 Renilla luciferase sensor, 48 h; neutral wells = 0, positive control = 100. AID 602342, 2012. 0.3% of 340,000 active;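 active = mean replicate activation score at least 90 and every replicate individually at or above 90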;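 note: higher luciferase means less miR-122 activity so hits act as miR-122 inhibitors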
CAL PDZ FP-1: untagged CAL PDZ binding inhibitors, primary screen, biochemical, fluorescence polarization, HTS; inhibition, % at 24.9 µM; 0.92% of 300,000 active; purified CAL PDZ, TMR-peptide fluorescence polarization, 1 h; Golgi-associated PDZ and coiled-coil motif-containing protein (Homo sapiens), Q9HD26;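 active = mean inhibition of at least 30% with at least half of replicates also reaching 30%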
SR-BI DiI inh: inhibitors of SR-BI mediated HDL lipid uptake, primary screen, ldlA[mSR-BI] cells, fluorescence, single point; Scavenger receptor class B member 1 (Mus musculus), Q61009; ldlA[mSR-BI] CHO cells, DiI-HDL uptake fluorescence, 3 h; inhibition, % at 12.5 µM; 0.96% of 320,000 active;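 active = mean replicate inhibition of at least 70% and a set share of replicates each scoring 70 or more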
Target sequence (Q61009 whole entry, looked up): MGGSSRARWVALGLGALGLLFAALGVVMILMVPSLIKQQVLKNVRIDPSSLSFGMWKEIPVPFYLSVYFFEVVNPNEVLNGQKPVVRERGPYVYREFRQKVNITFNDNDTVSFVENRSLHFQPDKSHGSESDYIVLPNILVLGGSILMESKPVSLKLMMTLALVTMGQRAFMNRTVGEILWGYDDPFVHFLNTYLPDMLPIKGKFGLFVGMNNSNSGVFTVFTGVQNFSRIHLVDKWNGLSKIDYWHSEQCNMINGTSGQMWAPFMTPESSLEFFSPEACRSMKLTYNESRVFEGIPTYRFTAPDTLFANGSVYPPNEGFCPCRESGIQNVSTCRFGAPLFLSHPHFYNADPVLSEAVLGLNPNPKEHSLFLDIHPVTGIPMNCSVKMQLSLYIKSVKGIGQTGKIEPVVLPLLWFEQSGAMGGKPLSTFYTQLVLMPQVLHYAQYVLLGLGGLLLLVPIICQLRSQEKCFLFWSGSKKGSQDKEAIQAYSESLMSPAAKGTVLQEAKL
CAL PDZ FP-2: CAL PDZ peptide-binding inhibitors, primary screen, biochemical, fluorescence polarization, Cer-tagged CAL PDZ, HTS; purified CAL PDZ, TMR-peptide fluorescence polarization, 1 h; inhibition, % at 20 µM; Golgi-associated PDZ and coiled-coil motif-containing protein (Homo sapiens), Q9HD26; 0.02% of 330,000 active; AID 504414, 2011;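 active = highest replicate inhibition of at least 40%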
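Test system: purified CerCALP PDZ construct; Compound dosing: one concentration, 20 µM compound; Also added: TMR-labelled reporter peptide T*-PRC34 bound in PDZ groove; Read-out: inhibition from polarization loss; Controls: unlabelled peptide and DMSO controls; Signal: FP readout, S and P plane fluorescence; Incubation: 1 h at RT.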
ARNT-TACC3 inh: disruptors of ARNT/TACC3 protein interaction, primary screen, biochemical, AlphaScreen, single concentration; inhibition, % at 9.99 µM; Transforming acidic coiled-coil-containing protein 3 (Homo sapiens), Q9Y6A5; 0.66% of 390,000 active; AlphaScreen His-ARNT PAS-B/GST-TACC3 binding, luminescence; TACC3 fragment carries E629A point mutation; AID 623870, 2012;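 active = mean inhibition of replicates at least 50% and at least half of replicates each reaching 50%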
SR-BI DiI-HDL act: activators of SR-BI mediated DiI-HDL uptake, primary screen, ldlA[mSR-BI] CHO cells, DiI fluorescence | 0.096% of 320,000 active | activation, % at 12.5 µM | 3 h; 100 = double the neutral-control signal;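 active = mean replicate activation of at least 60% and every replicate at or above 60%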
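system = CHO ldlA[mSR-BI] cells, LDL receptor-null, SR-BI overexpressing | medium = Ham's F12 with 0.5% BSA, HEPES 25 mM, pH 7.4 | probe or stimulus = DiI-HDL 10 µg/mL | compound dosing = single-point compound dose | incubation = compound exposure 3 h, 37 °C | technique = DiI fluorescence, bottom read | read-out = cell-associated DiI fluorescence as measure of HDL uptake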
Hits are given with their value; i = inactive; nt = no result given; [ ] = another dose, or the depositor's remark.

SMILES	miR-122 sensor	CAL PDZ FP-1	SR-BI DiI inh	CAL PDZ FP-2	ARNT-TACC3 inh	SR-BI DiI-HDL act
Cn1c(-c2ccccc2)cnc1SCC(N)=O	i	i	i	i	i	i
CCOc1ccc(-c2c(C(=O)N/N=C/c3cccs3)nnn2-c2nonc2N)cc1	i	i	81	i	i	i
COc1cccc(-c2cnc3c(c2)C(=O)N([C@@H](C)CO)C[C@H](C)[C@@H](CN(C)C(=O)CN(C)C)O3)c1	i	nt	nt	nt	nt	nt
O=C(COC(=O)c1cnccn1)Nc1ncc(C(F)(F)F)cc1Cl	i	55	i	i	i	i
COc1cc(OC)cc(C(=O)N[C@H](C(=O)Nc2ccccc2N2CCOCC2)C(C)C)c1	i	39	i	i	i	i
C[C@@H]1CN([C@H](C)CO)C(=O)Cc2cc(NC(=O)Nc3cccc4ccccc34)ccc2O[C@@H]1CN(C)C(=O)Nc1cccc2ccccc12	99[16.7 µM]	nt	nt	nt	i	nt
OCCn1c(SC2CCCCC2)nc2ccccc21	i	46.9	i	i	i	i
CCCCOc1ccc(-c2ncc(N)cn2)cc1	nt	nt	i	i	i	313
O=C(CSc1nc2ccccc2c(=O)n1-c1ccccc1)N/N=C/C=C/c1ccccc1[N+](=O)[O-]	nt	i	i	i	i	i
COc1ccc(NS(=O)(=O)Cc2ccccc2)cc1OC	i	i	i	i	i	i
Cc1ccc2c(Cl)c(C(=O)NCC(c3ccco3)N3CCCC3)sc2c1 (stereo not drawn)	i	75	i	i	i	i
Cc1nnc(N/N=C/C(C)c2ccccc2)[nH]c1=O (stereo not drawn)	nt	i	i	i	63	i
CCN1c2ccccc2N(C)C1(C)c1ccccc1 (stereo not drawn)	i	i	i	i	64	i
Cc1oc(-c2ccc(F)cc2)nc1CN(Cc1ccccn1)CC1CCCO1 (stereo not drawn)	i	i	i	i	50	i
Cc1ccc(NC(=S)Nc2ccc(OC(F)F)c(Cl)c2)cc1F	nt	66	i	i	i	i
Cn1nnnc1SCc1cccc2ccccc12	nt	34.2	i	nt	i	i
Cn1nc(C(=O)Nc2cccnc2)c2ccccc2c1=O	i	i	i	nt	46	i
COc1ccc(/C=C/C(=O)N2CCC(C(N)=O)CC2)cc1S(=O)(=O)N1CCOCC1	i	i	i	i	i	i
O=C(c1ccc(F)cc1)N1C[C@H]2[C@@H](c3ccccc31)[C@@H](CO)N2C(=O)c1ccc(F)cc1	364[16.7 µM]	nt	nt	nt	i	nt
CC(=O)c1ccc(N2CCN(S(=O)(=O)c3ccc4c(c3)CC(C)N4C(C)=O)CC2)cc1 (stereo not drawn)	i	i	i	i	i	i
COc1ccc(C(=O)NC2CC3CCCC(C2)N3Cc2ccccc2)cc1 (stereo not drawn)	i	i	i	i	i	i
CCN(CC)S(=O)(=O)c1ccc(N2CCOCC2)c(NS(=O)(=O)c2ccc(C(C)C)cc2)c1	106	i	i	i	i	i
Cc1ccc(-c2nc(N)sc2-c2ccc(C)cc2)cc1	nt	i	72.7	i	i	i
COc1ccc(OC)c(S(=O)(=O)NC2CCCCC2)c1	i	i	i	i	i	i
COc1ccc(NC(=O)N(C)C[C@H]2Oc3c(NS(=O)(=O)c4ccccc4)cccc3C(=O)N([C@H](C)CO)C[C@H]2C)cc1	i	nt	nt	nt	nt	nt
SMILES	miR-122 sensor	CAL PDZ FP-1	SR-BI DiI inh	CAL PDZ FP-2	ARNT-TACC3 inh	SR-BI DiI-HDL act
CC(C)NC(=O)N(C)C[C@@H]1OCCCC[C@@H](C)Oc2ccc(NC(=O)Nc3ccc(F)cc3)cc2C(=O)N([C@@H](C)CO)C[C@H]1C	i	nt	nt	nt	i	nt
C[C@H]1CN([C@@H](C)CO)C(=O)c2ccccc2-c2ccccc2CO[C@H]1CN(C)Cc1cccc(F)c1	nt	nt	nt	nt	i	nt
Cn1nnnc1SCc1nc2ccccc2s1	i	nt	i	i	i	i
C[C@H]1CN([C@@H](C)CO)C(=O)c2cc(C#CC3CC3)cnc2O[C@H]1CN(C)C(=O)C1CCCCC1	i	nt	nt	nt	nt	nt
CCC(=O)Nc1ccc2c(c1)C(=O)N(C)[C@H]1CC[C@H](CC(=O)NCc3ccccc3Cl)O[C@@H]1CO2	i	nt	nt	nt	i	nt
C=CCN(c1ccccc1OC)S(=O)(=O)c1ccc(Cl)c(C(=O)Nc2ccc(N3CCOCC3)cc2)c1	nt	i	96.0	i	i	i
C[C@H](CO)N1C[C@H](C)[C@H](CN(C)C(=O)Nc2cccc3ccccc23)Oc2ccc(NC(=O)Nc3cccc4ccccc34)cc2CC1=O	i	nt	nt	nt	i	nt
CCN(c1ccccc1)S(=O)(=O)c1cc(CN2C(=O)c3cccnc3C2=O)ccc1OC	i	i	i	i	i	i
O=C(Cc1ccc(Cl)cc1)Nc1ccc(Cl)cn1	i	nt	i	i	i	i
O=C(Nc1ccc(-c2ccccc2)cc1)[C@H]1[C@H](CO)[C@H]2Cn3c(cccc3=O)[C@@H]1N2Cc1cccnc1	i	nt	nt	nt	i	nt
COc1cc(C)c(C(C)C)cc1S(=O)(=O)NC1CC(C)(C)NC(C)(C)C1	128	i	i	i	i	i
Cc1noc(C)c1NC(=O)Nc1ccc2c(c1)C(=O)N([C@@H](C)CO)C[C@H](C)[C@H](CN(C)C(=O)Nc1ccc3c(c1)OCO3)O2	i	nt	nt	nt	i	nt
C/C(=N\NS(C)(=O)=O)c1ccccc1	i	94	i	i	i	i
Cc1cc(=O)n(-c2ccccc2Cl)[nH]1	nt	i	i	i	i	i
C[C@H](CO)N1C[C@H](C)[C@H](CN(C)Cc2ccccc2)Oc2cc(-c3ccccc3)ccc2S1(=O)=O	i	nt	nt	nt	nt	nt
O=C(NCC(=O)N1CCN(c2ccccc2F)CC1)c1ccco1	i	71	i	i	nt	i
COc1ccc(CCNC(=O)CCn2c(=O)c3cccn3c3ccc(F)cc32)c(OC)c1OC	i	117.8	i	i	i	i
COc1ccccc1N1CCN(C(=O)CCC(=O)N2CCN(c3ccccc3OC)CC2)CC1	i	i	70	nt	i	i
O=C(C[C@@H]1C=C[C@H](NS(=O)(=O)c2ccccc2)[C@@H](CO)O1)NCc1ccccc1F	nt	nt	nt	nt	i	nt

Screening data deposited in PubChem BioAssay by Broad Institute.
